Measured values reported in ChEMBL document CHEMBL3734716, “Labdane and Clerodane Diterpenoids from Colophospermum mopane” (2015).
Converted amounts (≈) assume the structure as drawn. The source made the active and inactive calls. No cut-off for these calls is given here.

Experiments:
Klebsiella pneumoniae = experiment: Antibacterial activity against Klebsiella pneumoniae ATCC 13883 after 24 hrs using p-iodonitrotetrazolium violet dye; type: functional; details: ATCC 13883, 24 h
Procedure, shortened: (§1)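 Broth microdilution MIC. Compounds reconstituted in acetone at a 5 mg/mL starting concentration, then serially doubling-diluted in sterile distilled water. Inoculum approx. 1 × 10^6 CFU/mL. Plates sealed and incubated at 37 °C for 24 h. Growth read after adding p-iodonitrotetrazolium violet (0.4 mg/mL); purple-pink means growth. MIC taken as lowest concentration with no growth. Ciprofloxacin positive control (0.01 mg/mL); acetone solvent and culture controls.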

Escherichia coli = experiment: Antibacterial activity against Escherichia coli ATCC 8739 after 24 hrs using p-iodonitrotetrazolium violet dye; type: functional; details: ATCC 8739, 24 h; procedure, shortened: as §1
Enterococcus faecalis = experiment: Antibacterial activity against Enterococcus faecalis ATCC 29212 after 24 hrs using p-iodonitrotetrazolium violet dye; type: functional; details: ATCC 29212, 24 h; procedure, shortened: as §1
Staphylococcus aureus = experiment: Antibacterial activity against Staphylococcus aureus ATCC 25923 after 24 hrs using p-iodonitrotetrazolium violet dye; type: functional; details: ATCC 25923, 24 h; procedure, shortened: as §1
Homo sapiens = species: Homo sapiens; experiment: Modulation of alpha1beta2gamma2S GABAA receptor (unknown origin) expressed in xenopus oocytes assessed as potentiation of GABA-induced chloride current by two-electrode voltage clamp method; type: cell-based

| Compound | MIC (Klebsiella pneumoniae) [µg/mL] | MIC (Escherichia coli) [µg/mL] | MIC (Enterococcus faecalis) [µg/mL] | MIC (Staphylococcus aureus) [µg/mL] | Activity (Homo sapiens) |
| --- | --- | --- | --- | --- | --- |
| C[C@H]1CC[C@H]2C(C)(C)[C@H](O)CC[C@]2(C)[C@@]12CC[C@](C)(CC(=O)O)O2 | 62.5 (≈ 185 µM) | 125 (≈ 369 µM) | 62.5 (≈ 185 µM) | 125 (≈ 369 µM) | inactive |
| C[C@H]1CC[C@H]2C(C)(C)CCC[C@]2(C)[C@@]12CC[C@](C)(CC(=O)O)O2 | 46.9 (≈ 145 µM) | 125 (≈ 388 µM) | 125 (≈ 388 µM) | 62.5 (≈ 194 µM) | inactive |
| O=C(O)c1cn(C2CC2)c2cc(N3CCNCC3)c(F)cc2c1=O [CIPROFLOXACIN] | 0.078 (≈ 0.235 µM) | 0.156 (≈ 0.471 µM) | 0.156 (≈ 0.471 µM) | 0.156 (≈ 0.471 µM) |  |
| C[C@H]1CC=C2[C@@H](CC[C@@H](O)C2(C)C)[C@]1(C)CCC1=CC(=O)OC1 | 62.5 (≈ 196 µM) | 125 (≈ 393 µM) | 62.5 (≈ 196 µM) | 93.7 (≈ 294 µM) | inactive |
| C[C@H]1CC[C@H]2C(C)(C)[C@H](O)CC[C@]2(C)[C@@]12CC[C@@](C)(CCO)O2 | 62.5 (≈ 193 µM) | 125 (≈ 385 µM) | 125 (≈ 385 µM) | 93.7 (≈ 289 µM) | inactive |
| C[C@@H]1CC[C@@]2(C)[C@H](CC[C@@H]3O[C@@]32C)[C@@]1(C)CCC1=CC(=O)OC1 |  |  |  |  | inactive |
| C/C(=C\C(=O)O)CC[C@@]1(C)[C@H](C)CC[C@@]2(C)C(CO)=CCC[C@H]12 (relative stereo) | 93.8 (≈ 293 µM) | 125 (≈ 390 µM) | 125 (≈ 390 µM) | 62.5 (≈ 195 µM) | inactive |
| CC(=O)O[C@@H]1CC[C@@]2(C)[C@@H](CC[C@H](C)[C@]23CC[C@](C)(CC(=O)O)O3)C1(C)C | 62.5 (≈ 164 µM) | 125 (≈ 328 µM) | 62.5 (≈ 164 µM) | 125 (≈ 328 µM) | inactive |
| C/C(=C\C(=O)O)CC[C@]1(C)[C@@H](C)CC[C@@]2(C)C(CO)=CCC[C@@H]12 | 625 (≈ 1950 µM) | 125 (≈ 390 µM) | 62.5 (≈ 195 µM) | 62.5 (≈ 195 µM) | inactive |
| C/C(=C\C(=O)O)CC[C@]1(C)[C@@H](C)CC[C@]2(C)[C@H]1CC[C@H]1O[C@]12C | 62.5 (≈ 195 µM) | > 250 | 62.5 (≈ 195 µM) | 62.5 (≈ 195 µM) | inactive |
| CC1=CCC[C@H]2[C@](C)(CC/C(C)=C/C(=O)O)[C@@H](C)CC[C@@]12C | 93.8 (≈ 308 µM) | 15.6 (≈ 51.2 µM) | 31.3 (≈ 103 µM) | 15.6 (≈ 51.2 µM) | inactive |
| C[C@H]1CC[C@H]2C(C)(C)CCC[C@]2(C)[C@@]1(O)CCC1=CC(=O)OC1 | 62.5 (≈ 195 µM) | 250 (≈ 780 µM) | 125 (≈ 390 µM) | 125 (≈ 390 µM) | inactive |
